For experiment [1], the system named is BJ. Description: Induction of apoptosis in human BJ cells assessed as caspase 7 activation at 100 uM after 2 days. In kind it is functional, cell-based. Summed up:
(§1)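 HepG2 hepatocellular carcinoma, Rh30 rhabdomyosarcoma and hTERT-immortalized BJ foreskin fibroblast cells were exposed to compound at 100 μM for 2 days. Caspase-3/7 activity was then read with Caspase3/7-Glo reagent and expressed as a proportion of the DMSO control (set to 1), as the mean of three independent experiments.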

The test system of experiment [2] is HepG2. Description: Induction of apoptosis in human HepG2 cells assessed as caspase 3 activation at 100 uM after 2 days. In kind it is functional, cell-based. The procedure, abridged: as §1
For experiment [3], the system named is SJRH30. Description: Induction of apoptosis in human Rh30 cells assessed as caspase 3 activation at 100 uM after 2 days. In kind it is functional, cell-based. Summed up: as §1
Experiment [4] has as its system SJRH30. Description: Induction of apoptosis in human Rh30 cells assessed as caspase 7 activation at 100 uM after 2 days. In kind it is functional, cell-based. The procedure, abridged:
as §1

For experiment [5], the target named is T1, Segment polarity protein dishevelled homolog DVL-3 (Homo sapiens, UniProt Q92997).
T1 sequence (Q92997 whole entry): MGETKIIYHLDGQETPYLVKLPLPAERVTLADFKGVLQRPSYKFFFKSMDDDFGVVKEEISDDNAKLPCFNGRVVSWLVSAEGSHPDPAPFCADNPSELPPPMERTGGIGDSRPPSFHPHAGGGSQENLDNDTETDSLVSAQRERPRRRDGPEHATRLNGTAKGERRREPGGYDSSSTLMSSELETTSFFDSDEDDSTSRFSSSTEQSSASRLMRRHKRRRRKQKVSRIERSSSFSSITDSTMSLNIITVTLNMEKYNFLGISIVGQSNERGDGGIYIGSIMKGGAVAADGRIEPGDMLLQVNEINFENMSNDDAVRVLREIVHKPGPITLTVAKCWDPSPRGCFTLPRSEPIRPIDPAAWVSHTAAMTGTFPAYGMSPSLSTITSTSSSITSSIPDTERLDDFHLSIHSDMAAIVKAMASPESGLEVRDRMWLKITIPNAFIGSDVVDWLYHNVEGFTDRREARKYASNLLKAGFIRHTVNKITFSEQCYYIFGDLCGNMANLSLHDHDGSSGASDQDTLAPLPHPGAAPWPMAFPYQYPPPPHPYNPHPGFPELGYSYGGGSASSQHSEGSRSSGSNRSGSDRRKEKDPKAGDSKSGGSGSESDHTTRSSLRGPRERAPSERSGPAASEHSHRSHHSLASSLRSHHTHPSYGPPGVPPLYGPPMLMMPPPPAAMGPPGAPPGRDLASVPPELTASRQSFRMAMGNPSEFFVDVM
Description: Antagonist activity at human Dvl3 assessed as inhibition of interaction between Dvl3 PDZ domain and […] by alphaScreen assay. In kind it is functional. Summed up: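 Competitive AlphaScreen energy-transfer assay for binding of the Dvl PDZ domain to the Fz7 PDZ-binding region. IC50 fitted from binding curves, each the mean of three independent experiments.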

The subject of experiment [6] is BJ. Description: Induction of apoptosis in human BJ cells assessed as caspase 3 activation at 100 uM after 2 days. In kind it is functional, cell-based. Summed up: as §1
Experiment [7] has as its system HepG2. Description: Induction of apoptosis in human HepG2 cells assessed as caspase 7 activation at 100 uM after 2 days. In kind it is functional, cell-based. Summed up: as §1
Experiment [8] deals with T2, Segment polarity protein dishevelled homolog DVL-1 (Homo sapiens, UniProt O14640).
T2 sequence (O14640 whole entry): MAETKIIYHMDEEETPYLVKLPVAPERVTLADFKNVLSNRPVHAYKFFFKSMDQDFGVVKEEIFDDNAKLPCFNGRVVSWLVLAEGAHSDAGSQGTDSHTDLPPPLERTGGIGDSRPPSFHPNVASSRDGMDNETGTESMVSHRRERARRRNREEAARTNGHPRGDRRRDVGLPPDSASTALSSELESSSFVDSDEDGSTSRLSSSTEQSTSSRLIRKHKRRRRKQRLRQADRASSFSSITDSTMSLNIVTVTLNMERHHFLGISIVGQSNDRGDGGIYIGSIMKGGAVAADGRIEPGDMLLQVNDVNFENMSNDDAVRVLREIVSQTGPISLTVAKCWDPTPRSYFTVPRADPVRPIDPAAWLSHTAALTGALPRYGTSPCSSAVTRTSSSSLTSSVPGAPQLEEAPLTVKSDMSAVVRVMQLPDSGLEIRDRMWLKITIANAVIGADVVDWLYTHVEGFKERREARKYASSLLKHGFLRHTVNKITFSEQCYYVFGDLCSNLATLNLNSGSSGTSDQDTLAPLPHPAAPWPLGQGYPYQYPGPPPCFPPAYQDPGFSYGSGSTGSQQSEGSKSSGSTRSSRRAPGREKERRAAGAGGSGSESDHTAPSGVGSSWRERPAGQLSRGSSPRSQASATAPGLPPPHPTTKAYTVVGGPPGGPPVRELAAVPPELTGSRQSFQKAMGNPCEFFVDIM
Description: Antagonist activity at human Dvl1 assessed as inhibition of interaction between Dvl1 PDZ domain and […] by alphaScreen assay. In kind it is functional.

The source made the active and inactive calls. No cut-off for these calls is given here.

What is called IC50 is the concentration that inhibits the measured activity by half. For `Cc1cc2c(cc1C(=O)O)c(CCc1ccccc1)c(C(=O)NC1CCCCC1)n2C`, the result in experiment [1] and in experiment [6] was inactive. Moreover, the result in experiment [2], in experiment [3], in experiment [4] and in experiment [7] was Active. Also, the IC50 in experiment [5] was determined as 92 µM.

Regarding `Cc1cc2[nH]c(C(=O)NC(C)(C)C)c(CCc3ccccc3)c2cc1C(=O)O`, the half-maximal inhibitory concentration (IC50) in experiment [8] and in experiment [5] was above 500 µM each time.

In the case of `COC(=O)c1cc2c(CCc3ccccc3)c(C(=O)NC3CCCCC3)[nH]c2cc1C`, the IC50 in experiment [5] came to 57 µM.

As to `Cc1cc2[nH]c(C(=O)NCC3CCCCC3)c(CCc3ccccc3)c2cc1C(=O)O`, the IC50 in experiment [5] was found to be 309 µM.

For the compound `Cc1cc2[nH]c(C(=O)NCCC(=O)O)c(CCc3ccccc3)c2cc1C(=O)O`, the IC50 in experiment [8] and in experiment [5] was above 500 µM each time.

Take `CCCNC(=O)c1[nH]c2cc(C)c(C(=O)O)cc2c1CCc1ccccc1`: the 50% inhibitory concentration (IC50) in experiment [8] and in experiment [5] was above 500 µM each time.

For the compound `Cc1cc2[nH]c(C(=O)NCc3ccccc3)c(CCc3ccccc3)c2cc1C(=O)O`, the outcome in experiment [1] and in experiment [6] was inactive. For the same compound, the outcome in experiment [2], in experiment [3], in experiment [4] and in experiment [7] was Active. The half-inhibitory concentration (IC50) in experiment [5] is 291 µM.

On to `Cc1cc2[nH]c(C(=O)NCC3CC3)c(CCc3ccccc3)c2cc1C(=O)O`, for which the IC50 in experiment [8] and in experiment [5] was above 500 µM throughout.

`Cc1cc2[nH]c(C(=O)NC3CCCCC3)c(CCc3ccccc3)c2cc1C(=O)O`: the result in experiment [1] and in experiment [6] was inactive. Moreover, the outcome in experiment [2], in experiment [3], in experiment [4] and in experiment [7] was Active. Further, the IC50 in experiment [5] came to 23 µM.

Consider `CCC(C)CNC(=O)c1[nH]c2cc(C)c(C(=O)O)cc2c1CCc1ccccc1` (stereo not drawn), for which the result in experiment [1] and in experiment [6] was inactive. The outcome in experiment [2], in experiment [3], in experiment [4] and in experiment [7] was Active. Moreover, the 50% inhibitory concentration (IC50) in experiment [5] was found to be 160 µM.

Values taken from ChEMBL document CHEMBL1143159, “Indole-2-amide based biochemical antagonist of Dishevelled PDZ domain interaction down-regulates Dishevelled-driven Tcf transcriptional activity” (Bioorg Med Chem Lett, 2008).
